Laboratory results as given in ChEMBL document CHEMBL2331506, “Design, synthesis, antiviral and cytostatic evaluation of novel isoxazolidine nucleotide analogues with a carbamoyl linker” (Bioorg Med Chem, 2013).
The source made the active and inactive calls. How the calls were made is not given here.

Legend:
MDCK = test: Cytotoxicity against dog MDCK cells assessed as alteration of cell morphology up to 100 uM by microscopic analysis; format: cell-based, Canis lupus familiaris
Method in brief: (§1)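 Uninfected host-cell cultures were exposed to compound and examined by microscopy. Cytotoxicity was expressed as the minimum cytotoxic concentration (MCC) causing a microscopically detectable alteration of normal cell morphology.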

[1] = Cytotoxicity against cat CRFK cells assessed as alteration of cell morphology up to 100 uM by microscopic analysis; format: cell-based, Felis catus; method in brief: as §1
Vero = test: Cytotoxicity against african green monkey Vero cells assessed as alteration of cell morphology up to 100 uM by microscopic analysis; format: cell-based; details: chlorocebus sabaeus; method in brief: as §1
HeLa = test: Cytotoxicity against human HeLa cells assessed as alteration of cell morphology up to 100 uM by microscopic analysis; format: cell-based; method in brief: as §1
HEL = test: Cytotoxicity against human HEL cells assessed as alteration of cell morphology up to 100 uM by microscopic analysis; format: cell-based; method in brief: as §1
[2] = system: Human immunodeficiency virus 2; test: Antiviral activity against Human immunodeficiency virus 2 ROD infected in human CEM cells assessed as reduction of virus-induced giant cell formation at 250 uM after 4 to 5 days; format: functional, organism-based; details: CCRF-CEM
Method in brief: (§2)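 CEM cells at 3 × 10^5 cells/mL were infected with HIV at 100 CCID50 per mL in the presence of compound dilutions. They were held 4–5 days at 37 °C in humidified CO2. Syncytium (giant cell) formation was scored microscopically, and EC50 was taken as the concentration inhibiting giant cell formation by 50%.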

[3] = system: Human immunodeficiency virus 1; test: Antiviral activity against Human immunodeficiency virus 1 3B infected in human CEM cells assessed as reduction of virus-induced giant cell formation at 250 uM after 4 to 5 days; format: functional, organism-based; details: CCRF-CEM; method in brief: as §2
Feline coronavirus = test: Antiviral activity against Feline coronavirus infected in cat CRFK cells assessed as reduction of virus-induced cytopathogenicity at 250 uM; format: functional, organism-based
Felid alphaherpesvirus 1 = test: Antiviral activity against Feline herpes virus infected in cat CRFK cells assessed as reduction of virus-induced cytopathogenicity at 250 uM; format: functional, organism-based
Influenza B virus = test: Antiviral activity against Influenza B virus infected in dog MDCK cells assessed as reduction of virus-induced cytopathogenicity at 250 uM; format: functional, organism-based
Method in brief: (§3)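 Confluent cell monolayers were infected with 100 CCID50 of virus while exposed to varying compound concentrations. Cytopathicity was scored once it was complete in untreated infected controls. EC50 was taken as the concentration that reduced virus-induced cytopathogenicity by 50%.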

Influenza A virus [4] = test: Antiviral activity against Influenza A virus H3N2 infected in dog MDCK cells assessed as reduction of virus-induced cytopathogenicity at 250 uM; format: functional, organism-based; method in brief: as §3
Influenza A virus [5] = test: Antiviral activity against Influenza A virus H1N1 infected in dog MDCK cells assessed as reduction of virus-induced cytopathogenicity at 250 uM; format: functional, organism-based; method in brief: as §3
Punta Toro virus = test: Antiviral activity against Punta Toro virus infected in african green monkey Vero cells assessed as reduction of virus-induced cytopathogenicity at 250 uM; format: functional, organism-based
Method in brief: (§4)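 Confluent monolayers (HEL fibroblasts, Vero, or HeLa cells as listed) were infected with 100 CCID50 of virus in the presence of varying compound concentrations. Virus-induced cytopathicity or plaque formation was scored once cytopathicity was complete in untreated infected controls. EC50 was taken as the concentration reducing cytopathogenicity or plaque formation by 50%.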

Sindbis virus = test: Antiviral activity against Sindbis virus infected in african green monkey Vero cells assessed as reduction of virus-induced cytopathogenicity at 250 uM; format: functional, organism-based; method in brief: as §4
Coxsackievirus B4 = test: Antiviral activity against Coxsackievirus B4 infected in african green monkey Vero cells assessed as reduction of virus-induced cytopathogenicity at 250 uM; format: functional, organism-based; method in brief: as §4
[6] = system: Mammalian orthoreovirus 1; test: Antiviral activity against Reovirus 1 infected in african green monkey Vero cells assessed as reduction of virus-induced cytopathogenicity at 250 uM; format: functional, organism-based; method in brief: as §4
Human respirovirus 3 = test: Antiviral activity against Parainfluenza virus 3 infected in african green monkey Vero cells assessed as reduction of virus-induced cytopathogenicity at 250 uM; format: functional, organism-based; method in brief: as §4
[7] = system: Respiratory syncytial virus; test: Antiviral activity against Respiratory syncytial virus long infected in human HeLa cells assessed as reduction of virus-induced cytopathogenicity at 250 uM; format: functional, organism-based; method in brief: as §4
[8] = system: Vesicular stomatitis virus; test: Antiviral activity against Vesicular stomatitis virus infected in human HeLa cells assessed as reduction of virus-induced cytopathogenicity at 250 uM; format: functional, organism-based; method in brief: as §3
Human alphaherpesvirus 1 [9] = test: Antiviral activity against thymidine kinase-deficient, ACV-resistant Herpes simplex virus 1 KOS infected in human HEL cells assessed as reduction of virus-induced cytopathogenicity at 250 uM; format: functional, organism-based; method in brief: as §3
[10] = system: Vesicular stomatitis virus; test: Antiviral activity against Vesicular stomatitis virus infected in human HEL cells assessed as reduction of virus-induced cytopathogenicity at 250 uM; format: functional, organism-based; method in brief: as §3
Human alphaherpesvirus 2 = test: Antiviral activity against Herpes simplex virus 2 G infected in human HEL cells assessed as reduction of virus-induced cytopathogenicity at 250 uM; format: functional, organism-based; details: strain G; method in brief: as §4
Human alphaherpesvirus 1 [11] = test: Antiviral activity against Herpes simplex virus 1 KOS infected in human HEL cells assessed as reduction of virus-induced cytopathogenicity at 250 uM; format: functional, organism-based; method in brief: as §4

Row | Structure (SMILES) | Activity (MDCK) | Activity [1] | Activity (Vero) | Activity (HeLa) | Activity (HEL) | inhibition [2] | inhibition [3] | inhibition (Feline coronavirus) | inhibition (Felid alphaherpesvirus 1) | inhibition (Influenza B virus) | inhibition (Influenza A virus [4]) | inhibition (Influenza A virus [5]) | inhibition (Punta Toro virus) | inhibition (Sindbis virus) | inhibition (Coxsackievirus B4) | inhibition [6] | inhibition (Human respirovirus 3) | inhibition [7] | inhibition [8] | inhibition (Human alphaherpesvirus 1 [9]) | further results
1 | CCOP(=O)(OCC)[C@@H]1C[C@H](C(=O)Nc2ccccc2Cl)ON1C (mixture of isomers) | Non-toxic | Non-toxic | Non-toxic | Non-toxic | Non-toxic | inactive | inactive | inactive | inactive | inactive | inactive | inactive | inactive | inactive | inactive | inactive | inactive | inactive | inactive | inactive | inhibition [10]: inactive; inhibition (Human alphaherpesvirus 2): inactive; inhibition (Human alphaherpesvirus 1 [11]): inactive
2 | CCOP(=O)(OCC)[C@@H]1C[C@H](C(=O)Nc2ccc(OC)c(OC)c2)ON1C (mixture of isomers) | Non-toxic | Non-toxic | Non-toxic | Non-toxic | Non-toxic | inactive | inactive | inactive | inactive | inactive | inactive | inactive | inactive | inactive | inactive | inactive | inactive | inactive | inactive | inactive | inhibition [10]: inactive; inhibition (Human alphaherpesvirus 2): inactive; inhibition (Human alphaherpesvirus 1 [11]): inactive
3 | CCOP(=O)(OCC)[C@H]1C[C@H](C(=O)Nc2ccc(OC)c(OC)c2)ON1C (mixture of isomers) | Non-toxic | Non-toxic | Non-toxic | Non-toxic | Non-toxic | inactive | inactive | inactive | inactive | inactive | inactive | inactive | inactive | inactive | inactive | inactive | inactive | inactive | inactive | inactive | inhibition [10]: inactive; inhibition (Human alphaherpesvirus 2): inactive; inhibition (Human alphaherpesvirus 1 [11]): inactive
4 | CCOP(=O)(OCC)[C@H]1C[C@H](C(=O)Nc2cc(OC)c(OC)c(OC)c2)ON1C (mixture of isomers) | Non-toxic | Non-toxic | Non-toxic | Non-toxic | Non-toxic | inactive | inactive | inactive | inactive | inactive | inactive | inactive | inactive | inactive | inactive | inactive | inactive | inactive | inactive | inactive | inhibition [10]: inactive; inhibition (Human alphaherpesvirus 2): inactive; inhibition (Human alphaherpesvirus 1 [11]): inactive
5 | CCOP(=O)(OCC)[C@H]1C[C@H](C(=O)Nc2cc(OC)c(OC)cc2C#N)ON1C (mixture of isomers) | Non-toxic | Non-toxic | Non-toxic | Non-toxic | Non-toxic | inactive | inactive | inactive | inactive | inactive | inactive | inactive | inactive | inactive | inactive | inactive | inactive | inactive | inactive | inactive | inhibition [10]: inactive; inhibition (Human alphaherpesvirus 2): inactive; inhibition (Human alphaherpesvirus 1 [11]): inactive
6 | CCOP(=O)(OCC)[C@@H]1C[C@H](C(=O)Nc2cc(OC)c(OC)cc2C#N)ON1C (mixture of isomers) | Non-toxic | Non-toxic | Non-toxic | Non-toxic | Non-toxic | inactive | inactive | inactive | inactive | inactive | inactive | inactive | inactive | inactive | inactive | inactive | inactive | inactive | inactive | inactive | inhibition [10]: inactive; inhibition (Human alphaherpesvirus 2): inactive; inhibition (Human alphaherpesvirus 1 [11]): inactive
7 | CCOP(=O)(OCC)[C@H]1C[C@H](C(=O)Nc2cc(OC)c(OC)cc2C(C)=O)ON1C (mixture of isomers) | Non-toxic | Non-toxic | Non-toxic | Non-toxic | Non-toxic | inactive | inactive | inactive | inactive | inactive | inactive | inactive | inactive | inactive | inactive | inactive | inactive | inactive | inactive | inactive | inhibition [10]: inactive; inhibition (Human alphaherpesvirus 2): inactive; inhibition (Human alphaherpesvirus 1 [11]): inactive
8 | CCOP(=O)(OCC)[C@@H]1C[C@H](C(=O)Nc2cc(OC)c(OC)cc2C(C)=O)ON1C (mixture of isomers) | Non-toxic | Non-toxic | Non-toxic | Non-toxic | Non-toxic | inactive | inactive | inactive | inactive | inactive | inactive | inactive | inactive | inactive | inactive | inactive | inactive | inactive | inactive | inactive | inhibition [10]: inactive; inhibition (Human alphaherpesvirus 2): inactive; inhibition (Human alphaherpesvirus 1 [11]): inactive
